ChEMBL document CHEMBL1765066, “Role of metalation in the topoisomerase IIα inhibition and antiproliferation activity of a series of α-heterocyclic-N4-substituted thiosemicarbazones and their Cu(II) complexes” (J Med Chem, 2011)
Calls of active or inactive are those of the source. The rule behind the calls is not given here.

Assays:
[1] = biological target: T1, DNA topoisomerase 2-alpha (Homo sapiens, UniProt P11388); assay: Inhibition of human topoisomerase 2 alpha-mediated relaxation of supercoiled pHOT DNA after 30 mins by agarose gel electrophoresis
[2] = biological target: T1, DNA topoisomerase 2-alpha; assay: Inhibition of human topoisomerase 2 alpha-mediated relaxation of supercoiled pHOT DNA at 100 uM after 30 mins by agarose gel electrophoresis
How it was run: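 Single-concentration gel run at 100 μM drug, added from DMSO stock. Commercial human topo IIα (~2 units) with supercoiled pHOT DNA in reaction buffer (20 μL final), 37 °C for 30 min. The reaction was stopped with SDS plus proteinase K (37 °C, 15 min) and electrophoresed on 1% agarose (5 h, 5 V/cm). Gels were ethidium bromide pre- or post-stained and scored for supercoiled, relaxed and linear DNA.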

SK-BR-3 = assay: Growth inhibition against human SK-BR-3 cells after 24 hrs by MTT assay; assay type: functional; conditions: SK-BR-3, 24 h
How it was run: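 SK-BR-3 cells in DMEM:F-12 (1:1) with 10% fetal calf serum, L-glutamine, nonessential amino acids and penicillin/streptomycin were seeded at 20 000 cells/well overnight. Drug was added in fresh medium (500 μM to 10 nM) for 24 h at 37 °C/5% CO2. MTT was added for 3 h, detergent solubilization ran overnight at room temperature, then absorbance was read. Values were normalized to untreated wells; GI50 from a sigmoidal fit; triplicate.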

T1 sequence (P11388 whole entry): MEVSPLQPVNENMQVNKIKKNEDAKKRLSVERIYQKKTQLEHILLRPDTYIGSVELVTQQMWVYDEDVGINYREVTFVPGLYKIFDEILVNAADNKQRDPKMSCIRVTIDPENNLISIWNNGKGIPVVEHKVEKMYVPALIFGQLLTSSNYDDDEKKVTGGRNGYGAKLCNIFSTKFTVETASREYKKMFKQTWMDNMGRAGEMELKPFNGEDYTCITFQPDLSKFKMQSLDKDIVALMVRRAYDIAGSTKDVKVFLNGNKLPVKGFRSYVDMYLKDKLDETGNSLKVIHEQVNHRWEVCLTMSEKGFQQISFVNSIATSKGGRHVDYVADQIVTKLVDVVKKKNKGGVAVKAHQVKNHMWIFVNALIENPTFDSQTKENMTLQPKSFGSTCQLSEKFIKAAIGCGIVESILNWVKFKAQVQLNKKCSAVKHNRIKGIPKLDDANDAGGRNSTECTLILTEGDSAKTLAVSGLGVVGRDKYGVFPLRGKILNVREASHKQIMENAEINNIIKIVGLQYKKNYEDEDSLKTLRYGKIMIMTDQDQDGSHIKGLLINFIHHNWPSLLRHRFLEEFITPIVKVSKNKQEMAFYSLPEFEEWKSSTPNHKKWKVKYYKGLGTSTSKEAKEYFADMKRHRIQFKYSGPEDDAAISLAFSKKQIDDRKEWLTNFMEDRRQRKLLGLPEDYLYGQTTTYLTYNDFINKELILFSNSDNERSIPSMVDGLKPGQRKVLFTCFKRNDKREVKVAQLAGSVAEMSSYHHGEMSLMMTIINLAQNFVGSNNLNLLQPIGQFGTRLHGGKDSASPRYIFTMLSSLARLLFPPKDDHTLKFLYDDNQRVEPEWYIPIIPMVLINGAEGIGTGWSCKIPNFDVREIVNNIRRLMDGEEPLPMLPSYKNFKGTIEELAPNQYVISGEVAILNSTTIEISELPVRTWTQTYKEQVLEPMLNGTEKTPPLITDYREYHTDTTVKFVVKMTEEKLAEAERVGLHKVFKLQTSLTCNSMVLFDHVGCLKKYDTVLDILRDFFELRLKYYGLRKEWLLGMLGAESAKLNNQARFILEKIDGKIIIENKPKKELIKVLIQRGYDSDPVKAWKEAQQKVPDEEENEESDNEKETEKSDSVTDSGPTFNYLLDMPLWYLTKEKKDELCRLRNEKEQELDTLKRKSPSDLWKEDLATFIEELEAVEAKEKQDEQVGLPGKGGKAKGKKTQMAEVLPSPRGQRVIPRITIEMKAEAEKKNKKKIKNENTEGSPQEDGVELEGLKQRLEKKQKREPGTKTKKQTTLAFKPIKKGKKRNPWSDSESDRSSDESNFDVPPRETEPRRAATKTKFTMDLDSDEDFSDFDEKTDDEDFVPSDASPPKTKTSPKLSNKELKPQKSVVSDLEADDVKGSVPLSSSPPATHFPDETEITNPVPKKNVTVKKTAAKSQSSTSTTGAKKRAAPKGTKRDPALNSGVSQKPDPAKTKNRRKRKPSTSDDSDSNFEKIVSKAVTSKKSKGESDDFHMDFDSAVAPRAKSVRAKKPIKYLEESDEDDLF

S=C(N/N=C/c1ccccn1)N1CCCC1
IC50 [1]: > 100 µM
inhibition [2]: inactive
GI50 (SK-BR-3): 4.3 µM

C=CCNC(=S)N/N=C/c1ccccn1
IC50 [1]: > 100 µM
inhibition [2]: inactive
GI50 (SK-BR-3): 8.1 µM

C=CCNC(=S)N/N=C(\C)c1ccccn1
IC50 [1]: > 100 µM
inhibition [2]: inactive
GI50 (SK-BR-3): 6.1 µM

CNC(=S)N/N=C(\C)c1ccccn1
IC50 [1]: 92 µM
inhibition [2]: Active
GI50 (SK-BR-3): 5.5 µM

CNC(=S)N/N=C/c1ccccn1
IC50 [1]: 76 µM
inhibition [2]: Active
GI50 (SK-BR-3): 7.1 µM

S=C(NCc1ccccc1)N/N=C/c1ccccn1
IC50 [1]: > 100 µM
inhibition [2]: inactive
GI50 (SK-BR-3): 4.6 µM

N/C(S)=N/N=C/c1ccccn1
IC50 [1]: > 100 µM
inhibition [2]: inactive
GI50 (SK-BR-3): 7.4 µM

CC(C)NC(=S)N/N=C/c1ccccn1
IC50 [1]: > 100 µM
inhibition [2]: inactive
GI50 (SK-BR-3): 7.7 µM

CCNC(=S)N/N=C(\C)c1ccccn1
IC50 [1]: 79 µM
inhibition [2]: Active
GI50 (SK-BR-3): 5.9 µM

CCNC(=S)N/N=C/c1ccccn1
IC50 [1]: 94 µM
inhibition [2]: Active
GI50 (SK-BR-3): 6.3 µM

C/N=C(\S)N/N=C(\C)c1cnccn1
IC50 [1]: > 100 µM
inhibition [2]: inactive
GI50 (SK-BR-3): 7.9 µM
